Laboratory results reported in the array DNA melting data of Ke et al. (doi:10.1101/2024.01.08.574731).

Key:
[1] = melting temperature; fluorescence melt of hairpins on a sequencing array, two-state fit, raised by 9.35 °C to match UV melts; settings: sodium 0.088 M
Outline: (§1)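 Folding enthalpy and melting temperature were estimated with bootstrapped two-state fits and combined across four replicates by inverse-variance weighting, with fitted temperatures raised by 9.35 °C to match UV melts. The data were Cy3 fluorescence of library hairpins, with annealed Cy3 and quencher oligos, on a sequenced MiSeq flow cell in 50 mM Na-HEPES pH 8.0, 25 mM NaCl, imaged in 2.5 °C steps up to 60 °C and normalised to pre-quench Cy3 and control constructs.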

[2] = folding enthalpy; higher = less favourable; fluorescence melt of hairpins on a sequencing array, two-state fit; settings: sodium 0.088 M
Outline: as §1

Row | Sequence | Tm [1] [°C] | folding enthalpy [2] [kcal/mol]
1 | GATCTATCCTAGATC ((((((...)))))) | 41.1 | -30.6
2 | GATCGTCAGACGATC ((((((...)))))) | 52.5 | -35.2
3 | GACAGAGGAAACTTTGTC ((((.((....)).)))) | 36.7 | -25.3
4 | TGGAAGAAATTCCA (((((....))))) | 30.7 | -12.4
5 | GCCGGAGGAAACTCTGGC (((.(((....))).))) | 54.8 | -34.6
6 | GTTCGCGGAAACGCAAAC (((.(((....))).))) | 43.7 | -20.8
7 | GGCGTTGGAAACAATGCC (((.(((....))).))) | 56.5 | -53.7
8 | GATCCTCCTTAGGATC ((((((....)))))) | 50.9 | -36.8
9 | GTCGACCGAAAGGTGGAC (((.(((....))).))) | 56.1 | -42.1
10 | GGACACGAAAGTGGCTCC ((((((....)))..))) | 49 | -11.8
11 | GATCGTTCCACGATC ((((((...)))))) | 59.6 | -40.1
12 | GGACCGCCGAAAGGCTCC (((..(((....)))))) | 32.2 | -10
13 | GCTTATGGAAACATAAGC (((((((....))))))) | 56 | -40.6
14 | GATACGCGAAAGCGCATC (((.(((....))).))) | 46.4 | -20.2
15 | GTAGACGGAAACGCCTAC ((((.((....)).)))) | 45.3 | -32.3
16 | GATCGCTAGTGCGATC ((((((....)))))) | 67 | -35.2
17 | GGCCCAGGAAACCGAGCC (((.(.(....).).))) | 36.9 | -15.7
18 | GACAGAGGAAACTCTGTC (((((((....))))))) | 60.6 | -41.3
19 | GATCAGTATCTGATC ((((((...)))))) | 48.5 | -34.9
20 | GGATTCCCGAAAGGGTCC (((..(((....)))))) | 39.3 | -14.6
21 | GGTCCACGAAAGTGTACC (((.(((....))).))) | 50 | -21.7
22 | GTTTTACGAAAGTAAAC (((.(((....)))))) | 38.7 | -17.4
23 | GAAGGCGGAAACACCTTC (((((.(....).))))) | 42.7 | -30.9

Row | Sequence | Tm [1] [°C] | folding enthalpy [2] [kcal/mol]
24 | GACGACGGAAACACCGTC ((((..(....)..)))) | 38.2 | -13.2
25 | GCGTACGAAAGTAACGC ((((((....))).))) | 59.4 | -40.2
26 | GGCCGAGGAAACTCGGTC (.(((((....))))).) | 64.4 | -31.4
27 | GATCCGGAATCGGATC ((((((....)))))) | 62 | -45.2
28 | GAACCGCGAAAGCGCTTC (((.(((....))).))) | 35.1 | -10.6
29 | GCTTTCGCGAAAGCGAGC (((..(((....)))))) | 48.9 | -10.6
30 | GGGTCTGGAAACAGGCCC (((.(((....))).))) | 59.8 | -46.8
31 | GTGTCCGAAAGGAGCAC ((((((....))).))) | 49 | -23.9
32 | GTGCGTTCGAAAGAACAC (((..(((....)))))) | 54.1 | -11.7
33 | GCGGGCGGAAACGCCCAC (.(((((....))))).) | 57.2 | -8.92
34 | GCGATGCGAAAGCCCCGC (((..((....))..))) | 43.9 | -20.5
35 | GCATAGCGAAAGCATTGC (((..((....))..))) | 50.7 | -18.4
36 | GTGACCGAAAGGTACAC ((((((....))).))) | 49.9 | -19.4
37 | TCAGAGAAATCTGA (((((....))))) | 27.6 | -9.32
38 | GATCAAATATTTGATC ((((((....)))))) | 47.1 | -48.2
39 | GGTAAAACGAAAGTTACC (((..(((....)))))) | 37.3 | -19.1
40 | GGACTGCGAAAGCACTCC (((.(((....))).))) | 38.9 | -8.91
41 | GATCTTTATCAAGATC ((((((....)))))) | 39.3 | -29.4
42 | GTGCACGAAAGTGTACAC ((((((....)))..))) | 51.8 | -17.1
43 | GGTAGCTCGAAAGAGACC (((..(((....)))))) | 28.3 | -11.7
44 | GCTGTCGAAAGACCAAGC ((((((....)))..))) | 38.9 | -19.5
45 | GATCGATCCATCGATC ((((((....)))))) | 56.7 | -49.1
46 | CGAGCGGAAACGCCATCG ((((((....)))..))) | 31.9 | -12.5

Row | Sequence | Tm [1] [°C] | folding enthalpy [2] [kcal/mol]
47 | GATCCGAAGCGGATC ((((((...)))))) | 55.4 | -37
48 | GTTAGCCGAAAGGCAAC (((.(((....)))))) | 49.3 | -13.5
49 | GGTGATGAAAATCACC ((((((....)))))) | 62.5 | -32.1
50 | GCAGCTACGAAAGTATGC (((..(((....)))))) | 36.1 | -15
51 | GCTAGTCGAAAGACGAGC (((.(((....))).))) | 57.6 | -35.4
52 | GTGTCCGGAAACGGATGC (..((((....))))..) | 48 | -25.7
53 | GGCTAGGGAAACTTGGCC (((.(.(....).).))) | 40.6 | -25.9
54 | GATGTCGGAAACGATATC (((.(((....))).))) | 46.6 | -48.3
55 | GGCGACCCGAAAGGGGCC (((..(((....)))))) | 54.6 | -13.1
56 | GCACATCCGAAAGGATGC (((..(((....)))))) | 37.4 | -8.29
57 | GATCCCGCGGGGATC ((((((...)))))) | 61 | -31.2
58 | GCCCTCGAAAGAGAAGGC ((((((....)))..))) | 48.3 | -22.2
59 | GACTGAACGAAAGTTGTC (((..(((....)))))) | 32.8 | -19.5
60 | GCCGTCCGAAAGGAGGC (((.(((....)))))) | 58.4 | -27.4
61 | GGTTGCGGAAACGCAATC (.(((((....))))).) | 54.9 | -28.9
62 | GTGGTCCGAAAGGAGCAC (((.(((....))).))) | 67.6 | -34.6
63 | GAAGACGAAAGTCGGTTC ((((((....)))..))) | 34.4 | -12.8
64 | GGGCACGAAAGTGGACCC ((((((....)))..))) | 53.6 | -17.9
65 | GGTACGGGAAACCATACC ((((.((....)).)))) | 36.7 | -28.2
66 | CGCGTCCGGAAACGGGCG (((..(((....)))))) | 55.2 | -14
67 | GATCAGTATCCTGATC ((((((....)))))) | 48.7 | -33.3
68 | GTGTCAGGAAACCGACAC (((((.(....).))))) | 49.2 | -42.6
69 | GCGAACGAAAGTTACCGC ((((((....)))..))) | 37.7 | -22.1
